Laboratory results published in paper PMC9851031 (ACS Omega, 2023).

Assays:
Format in all cases: in vivo
[1] = tested on: scPTZ-induced seizure in albino mice; test: Subcutaneous pentylenetetrazole; conditions: Mus musculus, ip, 4 h, read-out: scPTZ minimum dose for antiepileptic potential
How it was run: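 Overnight-fasted albino mice were dosed i.p. with test compound in PEG-200 at 30, 100 and 300 mg/kg and observed at 0.5 and 4 h. Pentylenetetrazole was injected subcutaneously in the posterior midline. Protection meant no clonic spasm episode lasting 5 s, n = 5 per group. The minimum protective dose was reported.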

Swiss albino mice = test: Acute toxicity; conditions: i.p., observed 24 h
How it was run: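 Albino mice, five per cage, on a 12 h light/dark cycle, fasted overnight. Acute toxic-class testing followed OECD 423. Deaths and signs of toxicity were recorded after dosing to estimate the median lethal dose.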

albino mice = test: Rotarod neurotoxicity test; conditions: i.p. in mice, doses 30, 100, 300 mg/kg
How it was run: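 Albino mice of either sex, housed five per cage on a 12 h light/dark cycle and fasted overnight, were first trained to balance on a 3.2 cm diameter rod turning at 6 rpm. Trained mice then received test compound i.p. in PEG-200 at 30, 100 or 300 mg/kg. Neurotoxicity was scored as failure to stay on the rod for at least 1 min in each of three successive trials.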

Q: For `CCC1(c2ccccc2)C(=O)NC(=O)NC1=O` [phenobarbital, reference compound], which minimal effective dose [1] is on record?
A: Its minimal effective dose is 100 mg/kg.

Q: And the “number of animals dead/tot number of animals tested” value (Swiss albino mice; dosage 5 mg/kg)?
A: Its value is 0/3.

Q: And the “number of animals dead/tot number of animals tested” value (Swiss albino mice; dosage 30 mg/kg)?
A: Its value is 0/3.

Q: And the “number of animals dead/tot number of animals tested” value (Swiss albino mice; dosage 100 mg/kg)?
A: The value was 0/3.

Q: What about the “number of animals dead/tot number of animals tested” value (Swiss albino mice; dosage 300 mg/kg) of the same compound?
A: The value was 0/3.

Q: What about the neurotoxicity minimum dose (albino mice; 0.5 h) of the same compound?
A: The neurotoxicity minimum dose was 100 mg/kg.

Q: What about the neurotoxicity minimum dose (albino mice; 4.0 h) of the same compound?
A: Its neurotoxicity minimum dose is 300 mg/kg.
